Reference: ChEMBL document CHEMBL3763085, “Optimization of tetrahydronaphthalene inhibitors of Raf with selectivity over hERG” (Bioorg Med Chem Lett, 2016)

Columns and labels:
Format in all cases: ADME, organism-based
[1] = Oral bioavailability in Sprague-Dawley rat at 10 mg/kg; conditions: in vivo
Summary of the method: (§1)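 Male SD rats were dosed orally at 10 mg/kg in 10% 2-hydroxypropyl-beta-cyclodextrin.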

[2] = Plasma clearance in Sprague-Dawley rat at 1 mg/kg, iv
Summary of the method: (§2)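 Male SD rats received 1 mg/kg intravenously. The vehicle was 10% 2-hydroxypropyl-beta-cyclodextrin or ethanol/PEG400/N,N-dimethylacetamide/water 1:4:1:4 (by volume), depending on compound. Plasma clearance (L/h/kg) and steady-state volume of distribution (L/kg) were derived.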

[3] = Volume of distribution at steady state in Sprague-Dawley rat at 1 mg/kg, iv; conditions: in vivo, read-out: Vdss; summary of the method: as §2
[4] = AUC in Sprague-Dawley rat at 10 mg/kg, po; conditions: in vivo; summary of the method: as §1

| bioavailability [1] | clearance [2] | Vd [3] | AUC [4] | SMILES |
| --- | --- | --- | --- | --- |
| 54% | 1.33 mL/min/kg | 0.41 L/kg | 126 µM·h | Cl.Cn1cc(-c2cc(C(=O)N[C@@H]3CCc4ccc(Oc5ccnc6c5CCC(=O)N6)cc4C3)cc(C(F)(F)F)c2)cn1 |
| 100% | 3.83 mL/min/kg | 0.75 L/kg | 98.6 µM·h | CN(C)Cc1cc(C(=O)N[C@@H]2CCc3ccc(Oc4ccnc5c4CCC(=O)N5)cc3C2)cc(C(F)(F)F)c1.Cl.Cl |
